Our source for the Activity, MIC and hemolysis values is ChEMBL document CHEMBL1151419, “Antimicrobial effect of halocidin-derived peptide in a mouse model of Listeria infection” (Antimicrob Agents Chemother, 2007).

In brackets after ≈: the same amount, converted by molar mass. Activity calls are given as the source filed them. No cut-off for these calls is given here. Bridge positions count the residues as written; N and C are the ends. Peptide text beside a SMILES is read from it. I, II: the chains in the order shown.

Series [1] has as its system Staphylococcus aureus. Description: Antimicrobial activity against methicillin-resistant Staphylococcus aureus CCARM 3695 treated with supernatant containing 2 mg drug incubated for 10 mins with PBS centrifuged for 3 hrs by radial diffusion assay. The format is functional, organism-based. The procedure, abridged: (§1)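 2 mg peptide incubated 10 min at 37°C in 2 ml PBS, either serum-free or with 50% heat-treated normal human serum. Spun 3 h at 295,000 x g, 4°C. Then 5 µl of supernatant tested by radial diffusion against mid-log MRSA (4 x 10^6 CFU/ml underlay, 3 h at 37°C, overlay, overnight); clear zones measured.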

For series [2], the system named is Listeria monocytogenes. As to the kind of experiment: Antimicrobial activity against Listeria monocytogenes ATCC 19111 infected in BALB/c mouse at 4 mg/kg, iv in presence of increasing concentration of mannan. The format is functional, organism-based. Set-up: dose 4 mg/kg.
Series [3] concerns Staphylococcus aureus. Description: Antimicrobial activity against methicillin-resistant Staphylococcus aureus CCARM 3695 treated with supernatant containing 2 mg drug incubated for 10 mins with PBS containing 50 % normal human serum centrifuged for 3 hrs by radial diffusion assay. The format is functional, organism-based. The method, boiled down: as §1
The test system of series [4] is Enterococcus faecium. As to the kind of experiment: Antimicrobial activity against vancomycin-resistant Enterococcus faecium CCARM 5029 after 18 hrs by broth microdilution assay in presence of 150 mM NaCl. As to conditions: CCARM 5029, 18 h. The format is functional. The procedure, abridged:
(§2)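 Same broth microdilution, but the medium was Mueller-Hinton broth supplemented with 150 mM NaCl. Inoculum 2 x 10^5 CFU/ml final. Peptide twofold series in 0.01% acetic acid (stocks 640 to 10 µg/ml). After 18 h at 37°C, MIC read as the lowest concentration with no visible growth.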

Series [5] deals with Staphylococcus aureus. As to the kind of experiment: Antimicrobial activity against methicillin-resistant Staphylococcus aureus CCARM 3695 treated with sample containing 25 to 200 ug/ml drug incubated with PBS containing 50% normal human serum for 10 mins measured after 3 hrs by radial diffusion assay. The format is functional, organism-based. The method, boiled down:
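Normal human serum from three donors, heat-treated 30 min at 56°C. Peptide at 25–200 µg/ml in PBS with 50% serum, held 10 min at 37°C; 5 µl placed in 3-mm wells. Underlay: 1% agarose, 9 mM phosphate, 1 mM citrate, 0.3 mg/ml TSB, pH 7.4, with 4 x 10^6 CFU/ml mid-log MRSA. After 3 h at 37°C, overlaid (1% agarose, 6% TSB), incubated overnight. Clear zones in units (1 mm = 10 units); triplicate means.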

Series [6] can be described thus: Toxicity in human erythrocytes assessed as hemolysis at 50 ug/ml relative to Triton X-100. The format is cell-based, Erythrocyte. As to conditions: read-out: Activity. The method, boiled down: (§3)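 Peptide (20 µl) was mixed with 180 µl of a 2.5% (vol/vol) human RBC suspension in PBS and incubated 30 min at 37°C. PBS was added and samples centrifuged 3 min at 10,000 x g; supernatant A540 was read. Hemolysis was expressed relative to a peptide-free PBS blank and 1% Triton X-100 as 100%.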

Series [7] relates to Listeria monocytogenes. As to the kind of experiment: Antimicrobial activity against Listeria monocytogenes ATCC 19111 infected in BALB/c mouse at 4 mg/kg, iv in presence of increasing concentration of pustulan. The format is functional, organism-based. Set-up: dose 4 mg/kg.
Series [8] is described as follows: Toxicity in human erythrocytes assessed as hemolysis at 100 ug/ml relative to Triton X-100. The format is cell-based, Erythrocyte. Conditions: read-out: Activity. The method, boiled down:
as §3

Series [9] has as its system Listeria monocytogenes. As to the kind of experiment: Antimicrobial activity against Listeria monocytogenes ATCC 19111 after 18 hrs by broth microdilution assay. Conditions: ATCC 19111, 18 h. The format is functional. The method, boiled down:
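Bacteria were grown overnight to stationary phase in Mueller-Hinton broth at 37°C and diluted to 2 x 10^5 CFU/ml. Line 3 used MHB plus 150 mM NaCl. Peptide stock (640 µg/ml in 0.01% acetic acid) was twofold serially diluted to 10 µg/ml, and 11 µl was added per 100 µl of cells. Turbidity was read after 18 h at 37°C; MIC was the minimum concentration visibly inhibiting growth.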

Series [10] has as its system Staphylococcus aureus. Description: Antimicrobial activity against methicillin-resistant Staphylococcus aureus CCARM 3695 after 18 hrs by broth microdilution assay in presence of 150 mM NaCl. The format is functional. Conditions: CCARM 3695, 18 h. The procedure, abridged: as §2
For orientation: In broth dilution the organism is exposed to a series of concentrations in liquid medium.

Series [11] deals with Listeria monocytogenes. Description: Antibacterial activity against Listeria monocytogenes ATCC 19111 in assay tube containing mixture of erythrocyte/Listeria monocytogenes cells assessed as logarithmic reduction in CFU after 30 mins. The format is functional. The method, boiled down: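 Washed mid-log L. monocytogenes (final 1 x 10^5 CFU/ml) was mixed with human blood cells (final 5 x 10^8 cells/ml) and peptide (final 40 µg/ml) in PBS at 37°C. A peptide-free control was included. At 10, 20 and 30 min, aliquots were plated on TSA and colonies counted after overnight growth. Blood cells were counted by hemocytometer under light microscopy.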

One may read the MIC as the lowest concentration that inhibits growth of the organism. As for `CC(C)C[C@H](NC(=O)CNC(=O)[C@H](Cc1cnc[nH]1)NC(=O)[C@H](Cc1cnc[nH]1)NC(=O)[C@H](CC(C)C)NC(=O)[C@H](CC(C)C)NC(=O)[C@H](C)N)C(=O)N[C@@H](CC(N)=O)C(=O)N[C@@H](CSSC[C@H](NC(=O)[C@H](CC(N)=O)NC(=O)[C@H](CC(C)C)NC(=O)CNC(=O)[C@H](Cc1cnc[nH]1)NC(=O)[C@H](Cc1cnc[nH]1)NC(=O)[C@H](CC(C)C)NC(=O)[C@H](CC(C)C)NC(=O)[C@H](C)NC(=O)[C@H](CC(N)=O)NC(=O)[C@H](CC(C)C)NC(=O)[C@H](Cc1c[nH]c2ccccc12)NC(=O)[C@@H](N)CCCCN)C(=O)N[C@@H](C)C(=O)N[C@@H](CCCCN)C(=O)NCC(=O)N[C@H](C(=O)N[C@@H](CC(C)C)C(=O)N[C@@H](C)C(=O)O)C(C)C)C(=O)N[C@@H](C)C(=O)N[C@@H](CCCCN)C(=O)NCC(=O)N[C@H](C(=O)N[C@@H](CC(C)C)C(=O)N[C@@H](C)C(=O)O)C(C)C` (I: H-KWLNALLHHGLNCAKGVLA-OH / II: H-ALLHHGLNCAKGVLA-OH; disulfide I:13-II:9), the outcome in series [1], in series [2], in series [3], in series [5] and in series [7] was Active. Also, the minimum inhibitory concentration (MIC) worked out at 8 µg/mL in series [4], 4 µg/mL (≈ 1.12 µM) in series [9] and 16 µg/mL in series [10]. Also, the hemolysis at 50 ug/ml in series [6] came out at 4.5%. Moreover, the hemolysis at 100 ug/ml in [8] stood at 8.5%. Further, in series [11], the Activity was 3.
